Laboratory results taken from PubChem BioAssay.
Inconclusive results are not listed.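 How the source made its calls, unless noted: active means growth inhibition above 25% in both replicates, a cutoff set 3 SD above the mean; inconclusive means above 25% in only one replicate; inactive means the rest.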

Legend:
[1] = S. cerevisiae growth inhibition in permissive medium (OD615), pilot counter-assay for S. cerevisiae lifespan shortening project, permissive growth control (AID 705); conditions: OD615, 24 h, at 10 µM, stronger effect = higher value
Procedure, shortened: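 System: Engineered DeaD yeast | Buffer or medium: SC raffinose/galactose permissive medium | Incubation: Cells pre-grown 4 h, then 24 h compound exposure, 30 °C humidified | Measured by: Absorbance (optical density) at 615 nm | Read-out: Reduction in yeast growth (OD615)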

[2] = S. cerevisiae growth inhibition in restrictive medium, OD615, pilot screen, restrictive growth control, yeast lifespan reduction project (AID 706;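 active means growth inhibition above a set limit, 3 SD over mean compound inhibition, in both replicates, cut at about 43% in these data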;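 further: modified DeaD lifespan yeast strain shifted to restrictive glucose medium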); conditions: OD615, 48 h, at 10 µM, stronger effect = higher value
Procedure, shortened: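 Material: modified S. cerevisiae; Medium: glucose-based CSMM-D restrictive medium; Compound dosing: one concentration, 10 µM final, 0.25% DMSO; Incubation: 48 h compound exposure at 30 °C; Measured by: OD615.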

[3] = doxorubicin toxicity protection in MRP-1 cells – H69AR cells, CellTiter-Glo, duplicate, MRP-1 activator project, pilot screen (AID 807;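 active means viability increase at or above a cutoff of the median across tested compounds plus 3 SD, cut at about 8.5% in these data, passing the limit was not always enough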;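 further: compound pretreatment 18-22 h then 72 h combined with doxorubicin; 0% = doxorubicin alone and 100% = vehicle without doxorubicin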); conditions: H69AR viability with doxorubicin, CellTiter-Glo luminescence; at 10 µM; stronger effect = higher value
[4] = viability of HCT116 without oncogenic beta-catenin – human colon tumor cells, pilot screen (AID 823;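 active means cell viability at or below a set limit in both duplicate runs, the limit being the all-compound median minus 4 SD, cut at about 23% in these data, passing the limit was not always enough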;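 further: 0% = wells killed by 20 µM Hyamine and 100% = untreated DMSO cell wells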); conditions: HCT116 beta-catenin knockout viability, CellTiter-Glo, 60 h; at 10 µM; stronger effect = lower value
[5] = viability of PTEN-null HCT116 cells – cell-based, HCT116 clonal line, CellTiter-Glo, pilot screen (AID 824;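 active means viability at or below 27.92% in each of two runs, the all-compound median minus 4 SD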;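 further: 0% = 20 µM Hyamine control and 100% = vehicle cell control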); conditions: HCT116 PTEN-deleted viability, 60 h, at 10 µM, stronger effect = lower value
[6] = RAM pathway blockade in budding yeast – dse1pr::URA3 reporter, 5-FOA selection, pilot screen (AID 869;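 active means inhibition over a set limit, the all-compound mean plus 3 SD, in both replicate runs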;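 further: 0% = DMSO wells with no growth and 100% = 10 µM 1-NA-PP1 with full growth; RAM network block rescues cells from 5-FOA so hits raise OD615 growth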); conditions: S. cerevisiae dse1pr::URA3 5-FOA growth, OD615, 2 d; at 10 µM; stronger effect = higher value; strain carries analog-sensitive mutant Cbk1 kinase
[7] = RAM signaling pathway blockade in yeast – S. cerevisiae, Pdr1DBD-CYC8 efflux-inhibited sensitized strain, primary screen (AID 1298;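 active means RAM network inhibition above 8.4% in each of two replicates, 3 SD over the compound average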;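 further: 0% = DMSO untreated cells without growth and 100% = 10 µM 1-NA-PP1 full growth; higher means more yeast growth rescued from 5-FOA killing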); conditions: S. cerevisiae cbk1-as DSE1-URA3 strain, 5-FOA growth OD615, 2 d; at 50 µM; stronger effect = higher value

CCCCNC(=O)c1ccc(CS(=O)(=O)c2ccc(OC)cc2)o1
inactive: growth inhibition [1] -14.2% | growth inhibition [2] -23% | viability increase [3] -0.64% | viability [4] 107% | viability [5] 97.8% | inhibition [6] 0.45% | RAM network inhibition [7] 2.18%

Cc1ccc(S(=O)(=O)NCC(=O)N2CCOCC2)cc1
inactive: growth inhibition [1] -3.62% | growth inhibition [2] -10.3% | viability increase [3] -1.57% | viability [4] 103% | viability [5] 109% | inhibition [6] -0.085% | RAM network inhibition [7] 0.68%

CCN(CCNC(=O)C1CCN(c2nnc(-n3cccc3)s2)CC1)c1ccccc1
inactive: growth inhibition [1] -4.1% | growth inhibition [2] -6.63% | viability increase [3] -3.79% | viability [4] 90.6% | viability [5] 92.7% | inhibition [6] 0.38% | RAM network inhibition [7] 8.71%

Cc1cc(=O)oc(C)c1C(=O)N1CCc2c([nH]c3ccccc23)C1C(C)C (configuration not stated)
inactive: growth inhibition [1] 3.99% | growth inhibition [2] 3.98% | viability increase [3] -5% | viability [4] 94.9% | viability [5] 89.4% | inhibition [6] 1.1% | RAM network inhibition [7] 4.47%

Cc1ccc2c(c1)C(c1ccc(F)cc1)N(C(=O)C1CC1)CC(=O)N2 (configuration not stated)
inactive: growth inhibition [1] -3.41% | growth inhibition [2] -4.04% | viability increase [3] -1.19% | viability [4] 83% | viability [5] 75.2% | inhibition [6] -0.015% | RAM network inhibition [7] 1.7%

Cc1nc(Nc2nc3ccccc3o2)nc2c1CCC2
inactive: growth inhibition [1] 9.76% | growth inhibition [2] 16.7% | viability increase [3] -1.82% | viability [4] 77.7% | viability [5] 76% | inhibition [6] 0.225% | RAM network inhibition [7] -0.26%

COc1cccc(NC(=O)Nc2nnc(N3CCCCC3C)s2)c1 (configuration not stated)
inactive: growth inhibition [1] -2.52% | growth inhibition [2] -11.5% | viability increase [3] -4.53% | viability [4] 88.8% | viability [5] 97.8% | inhibition [6] 1.83% | RAM network inhibition [7] 4.22%

COC(=O)c1cc(OC)c(OC)cc1N=CC1=C(O)CC(C)(C)CC1=O
inactive: growth inhibition [1] -14.9% | growth inhibition [2] -8.12% | viability increase [3] -0.98% | viability [4] 99.5% | viability [5] 94.1% | inhibition [6] 1.6% | RAM network inhibition [7] 3.12%

CC1(C)SCC2C(=O)N3C(CSC3(C)C)C(=O)N21 (configuration not stated)
inactive: growth inhibition [1] 2.82% | growth inhibition [2] -6.7% | viability increase [3] 0.02% | viability [4] 107% | viability [5] 96.2% | inhibition [6] 1.5% | RAM network inhibition [7] 4.22%

Cn1c(=O)oc2cc(S(=O)(=O)Nc3cccc(F)c3)ccc21
inactive: growth inhibition [1] -14.2% | growth inhibition [2] -2.1% | viability increase [3] -0.69% | viability [4] 94.3% | viability [5] 89.5% | inhibition [6] 2.04% | RAM network inhibition [7] 5.85%

Cc1ccccc1NC(=O)CSC(N)=O
inactive: growth inhibition [1] -1.39% | growth inhibition [2] 14.1% | viability increase [3] -4.63% | viability [4] 89.4% | viability [5] 91% | inhibition [6] 0.48% | RAM network inhibition [7] 8.45%

Cc1cc(-c2nnc(-c3cc4ccccc4oc3=O)o2)c(C)n1-c1ccccc1
inactive: growth inhibition [1] -0.055% | growth inhibition [2] -2.88% | viability increase [3] -2.92% | viability [4] 79.7% | viability [5] 79.1% | inhibition [6] 3.04% | RAM network inhibition [7] 3.21%

O=C(Nc1ccc(N2CCCC2)c(Cl)c1)c1ccc(Br)o1
inactive: growth inhibition [1] 3.44% | growth inhibition [2] 17% | viability increase [3] -4.13% | viability [4] 78.2% | viability [5] 79.2% | inhibition [6] 0.885% | RAM network inhibition [7] 3.68%

CCCC(=O)Nc1nc2ccc(S(=O)(=O)N3CCCCC3)cc2s1
inactive: growth inhibition [1] -20.7% | growth inhibition [2] -19.5% | viability increase [3] -6.94% | viability [4] 32.5% | viability [5] 37.3% | inhibition [6] 1.27% | RAM network inhibition [7] 1.93%

COc1ccc(OC)c(NC(=O)c2cnc3n(c2=O)CCS3)c1
inactive: growth inhibition [1] -1.9% | growth inhibition [2] -0.45% | viability increase [3] -1.5% | viability [4] 100% | viability [5] 95.9% | inhibition [6] 2.48% | RAM network inhibition [7] 7.21%

CN(CCCC(=O)Nc1nccs1)S(=O)(=O)c1ccc(Cl)cc1
inactive: growth inhibition [1] -0.375% | growth inhibition [2] 0.355% | viability increase [3] -1.24% | viability [4] 110% | viability [5] 97.7% | inhibition [6] 1.51% | RAM network inhibition [7] 0.41%

Cc1ccccc1C(=O)N1CCC(C(=O)Nc2cccc(F)c2)CC1
inactive: growth inhibition [1] -7.2% | growth inhibition [2] -1.04% | viability increase [3] -0.02% | viability [4] 98.1% | viability [5] 82.7% | inhibition [6] 1.3% | RAM network inhibition [7] 3.22%

Cc1onc(-c2ccccc2)c1C(=O)Nc1cccc(C#N)c1
inactive: growth inhibition [1] -20.3% | growth inhibition [2] -6.79% | viability increase [3] -2.52% | viability [4] 96.5% | viability [5] 88.5% | inhibition [6] 2.92% | RAM network inhibition [7] 4.56%

CCCCCn1c(=O)[nH]c2c(c1=O)CCC2
inactive: growth inhibition [1] 2.71% | growth inhibition [2] -0.545% | viability increase [3] 1.82% | viability [4] 101% | viability [5] 100% | inhibition [6] -0.56% | RAM network inhibition [7] 0.26%

COc1ccc(S(=O)(=O)N2CCN(c3cccc(C)c3C)CC2)cc1
inactive: growth inhibition [1] -16.7% | growth inhibition [2] -13.3% | viability increase [3] 1.83% | viability [4] 97.9% | viability [5] 90.5% | inhibition [6] 1.02% | RAM network inhibition [7] 2.58%

COc1ccc(-c2noc(-c3ccccc3F)n2)cc1
inactive: growth inhibition [1] -9.92% | growth inhibition [2] -12% | viability increase [3] -3.21% | viability [4] 86.6% | viability [5] 83.1% | inhibition [6] 0.965% | RAM network inhibition [7] 4.28%

Cc1nc2ccc3nc(NC(=O)C4COc5ccccc5O4)sc3c2s1 (configuration not stated)
inactive: growth inhibition [1] -10.6% | growth inhibition [2] 0.74% | viability increase [3] -4.93% | viability [4] 86.8% | viability [5] 80.6% | inhibition [6] 1.55% | RAM network inhibition [7] -0.06%

COc1ccccc1N1CCN(c2cc(=O)n(-c3ccc(Cl)cc3)c(=O)[nH]2)CC1
inactive: growth inhibition [1] -5.8% | growth inhibition [2] -7.77% | viability increase [3] -2.22% | viability [4] 84.4% | viability [5] 77.7% | inhibition [6] 1.07% | RAM network inhibition [7] 7.55%

CCN1CCN(CC(=O)Nc2ccccc2)C(=O)C1=O
inactive: growth inhibition [1] -2.23% | growth inhibition [2] 9.12% | viability increase [3] 0.2% | viability [4] 103% | viability [5] 107% | inhibition [6] 1.19% | RAM network inhibition [7] -0.21%

CCC(=O)Nc1c2c(nn1-c1cccc(Cl)c1)CSC2
inactive: growth inhibition [1] -7.68% | growth inhibition [2] -8.67% | viability increase [3] -1.61% | viability [4] 89.7% | viability [5] 86.1% | inhibition [6] 2.1% | RAM network inhibition [7] 1.11%

CCc1ccc(C2N(c3ccc(OC)cc3)C(=O)C3CCCN32)cc1 (configuration not stated)
inactive: growth inhibition [1] 2.83% | growth inhibition [2] -2.37% | viability increase [3] -1.6% | viability [4] 95.3% | viability [5] 101% | inhibition [6] 0.83% | RAM network inhibition [7] 0.23%

COc1ccc(NC(=O)C2CCN(S(=O)(=O)c3cccc4cccnc34)CC2)cc1OC
inactive: growth inhibition [1] -4.2% | growth inhibition [2] 0.21% | viability increase [3] -1.69% | viability [4] 107% | viability [5] 96.6% | inhibition [6] 1.41% | RAM network inhibition [7] 1.04%

Cn1nnnc1SCC(=O)c1cccs1
inactive: growth inhibition [1] -23.8% | growth inhibition [2] -13% | viability increase [3] -2.93% | viability [4] 93% | viability [5] 90.9% | inhibition [6] 1.24% | RAM network inhibition [7] 1.92%

CCOc1ccc(OCC)c(S(=O)(=O)NCc2ccc3c(c2)OCO3)c1
inactive: growth inhibition [1] -9.29% | growth inhibition [2] -2.62% | viability increase [3] -2.97% | viability [4] 95.1% | viability [5] 96.5% | inhibition [6] 1.52% | RAM network inhibition [7] 5.31%

Cc1cc(NC(=O)c2cn(C3CCCCC3)c(=O)c3c2c2ccccc2n3C)no1
inactive: growth inhibition [1] -5.84% | growth inhibition [2] 11.9% | viability increase [3] -3.21% | viability [4] 71.7% | viability [5] 71.7% | inhibition [6] 1.8% | RAM network inhibition [7] 7.54%

CCc1ccc(NC(=O)CSc2nnc(Cc3cccn3C)n2-c2ccc(F)cc2)cc1
inactive: growth inhibition [1] 4.25% | growth inhibition [2] 12.9% | viability increase [3] -5.81% | viability [4] 77.2% | viability [5] 68.9% | inhibition [6] 0.05% | RAM network inhibition [7] 7.15%

Cn1c(Cn2c(=O)sc3ccccc32)nnc1SCC(=O)NC1CCCCC1
inactive: growth inhibition [1] -17% | growth inhibition [2] -24.8% | viability increase [3] -0.4% | viability [4] 97.6% | viability [5] 98% | inhibition [6] 0.415% | RAM network inhibition [7] 1.06%

CC(=O)c1ccc(OCC(O)COc2ccc(C(C)=O)cc2)cc1
inactive: growth inhibition [1] -2.04% | growth inhibition [2] -4.87% | viability increase [3] 0.11% | viability [4] 96.2% | viability [5] 94.7% | inhibition [6] 1.22% | RAM network inhibition [7] 0.16%

Cc1cccc(N=C2NC(=O)/C(=C3/C(=O)N(C)c4ccccc43)S2)c1C
inactive: growth inhibition [1] -18.4% | growth inhibition [2] -15.6% | viability increase [3] -7.01% | viability [4] 95.5% | viability [5] 91.1% | inhibition [6] 2.91% | RAM network inhibition [7] 1.77%

CCC(C)[C@@H](C(=O)Nc1ccc2c(c1)OCO2)N1Cc2ccccc2C1=O (some centres not stated)
inactive: growth inhibition [1] -14.7% | growth inhibition [2] -13.5% | viability increase [3] -2.97% | viability [4] 91.5% | viability [5] 75.1% | inhibition [6] 0.51% | RAM network inhibition [7] 4.42%

Cc1cc(C)c(NC(=O)C(C)(C)C)c(Cl)c1
inactive: growth inhibition [1] -6.4% | growth inhibition [2] 6.2% | viability increase [3] -0.89% | viability [4] 89.8% | viability [5] 86.2% | inhibition [6] 1.72% | RAM network inhibition [7] 1.23%
